Measured values reported in ChEMBL document CHEMBL3351385, “Synthesis and preliminary mechanistic evaluation of 5-(p-tolyl)-1-(quinolin-2-yl)pyrazole-3-carboxylic acid amides with potent antiproliferative activity on human cancer cell lines” (Eur J Med Chem, 2014).
The source made the active and inactive calls. The calls are words filed in the database; no cut-off is given here.

How the values were obtained:
[1] = tested on: MCF7; experiment: Cytotoxicity against human MCF7 cells after 72 hrs by SRB assay; type: functional, cell-based; details: MCF7, 72 h
Outline: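 Cells kept in DMEM with 10% FCS and penicillin/streptomycin at 37°C, 5% CO2. 2000–3000 cells/well were seeded, and medium was refreshed the next day. DMSO solutions were added over 2.5–40 µM with matched DMSO-only controls for 72 h. Cells were then TCA-fixed, stained with 0.4% SRB in 1% acetic acid, solubilized in 10 mM Tris pH 8 and read at 515 nm. Data were normalized to DMSO wells and expressed as mean ±SD.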

[2] = tested on: Huh-7; experiment: Induction of cell death in human HuH7 cells assessed as DNA fragmentation at cytotoxic IC50 level after 72 hrs by Hoechst 33258 staining based […]; type: functional
Outline: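 Cells were washed in cold PBS, fixed 10 min in cold methanol and stained with Hoechst 33258 at 3 µg/mL for 5 min in the dark. Nuclear condensation and fragmentation were examined by fluorescence microscopy at 40×.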

[3] = Induction of cell cycle arrest in human Mahlavu cells assessed as accumulation at G0/G1 phase at cytotoxic IC50 level after 48 hrs by propidium iodide staining based FACS method; type: functional
[4] = Induction of cell cycle arrest in human HuH7 cells assessed as accumulation at S phase at cytotoxic IC50 level after 48 hrs by propidium iodide staining based FACS method; type: functional, Huh-7
Outline: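 Huh7 cells were seeded at 150,000–300,000 per 100-mm dish and left 24 h. […] Cells were stained with a propidium iodide-containing cell cycle reagent, and subG1, G0/G1, S and G2/M fractions were scored by flow cytometry.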

[5] = molecular target: Dual specificity mitogen-activated protein kinase kinase 2 (Homo sapiens) (UniProt P36507); experiment: Inhibition of MKK2 (unknown origin) assessed as remaining enzyme activity at 10 uM by radioactive [33P]-ATP filter binding assay
[6] = molecular target: Mitogen-activated protein kinase 3 (Homo sapiens) (UniProt P27361); experiment: Inhibition of ERK1 (unknown origin) assessed as remaining enzyme activity at 10 uM by radioactive [33P]-ATP filter binding assay
Outline: (§1)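 A single 10 µM concentration was tested across a 140-kinase panel. Activity was measured by a radioactive 33P-ATP filter-binding assay run at the International Center for Kinase Profiling, University of Dundee.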

[7] = molecular target: Serine/threonine-protein kinase Chk1 (Homo sapiens) (UniProt O14757); experiment: Inhibition of CHK1 (unknown origin) assessed as remaining enzyme activity at 10 uM by radioactive [33P]-ATP filter binding assay; outline: as §1
[8] = molecular target: Aurora kinase A (Homo sapiens) (UniProt O14965); experiment: Inhibition of Aurora A (unknown origin) assessed as remaining enzyme activity at 10 uM by radioactive [33P]-ATP filter binding assay; outline: as §1
[9] = molecular target: Serine/threonine-protein kinase MARK1 (Homo sapiens) (UniProt Q9P0L2); experiment: Inhibition of MARK1 (unknown origin) assessed as remaining enzyme activity at 10 uM by radioactive [33P]-ATP filter binding assay
[10] = molecular target: Tyrosine-protein kinase BTK (Homo sapiens) (UniProt Q06187); experiment: Inhibition of BTK (unknown origin) assessed as remaining enzyme activity at 10 uM by radioactive [33P]-ATP filter binding assay; outline: as §1
[11] = molecular target: Tyrosine-protein kinase SYK (Homo sapiens) (UniProt P43405); experiment: Inhibition of SYK (unknown origin) assessed as remaining enzyme activity at 10 uM by radioactive [33P]-ATP filter binding assay
[12] = molecular target: Tyrosine-protein kinase ZAP-70 (Homo sapiens) (UniProt P43403); experiment: Inhibition of ZAP70 (unknown origin) assessed as remaining enzyme activity at 10 uM by radioactive [33P]-ATP filter binding assay
[13] = molecular target: Protein-tyrosine kinase 6 (Homo sapiens) (UniProt Q13882); experiment: Inhibition of BRK (unknown origin) assessed as remaining enzyme activity at 10 uM by radioactive [33P]-ATP filter binding assay; outline: as §1
[14] = molecular target: Ephrin type-B receptor 4 (Homo sapiens) (UniProt P54760); experiment: Inhibition of EPHB4 (unknown origin) assessed as remaining enzyme activity at 10 uM by radioactive [33P]-ATP filter binding assay; outline: as §1
[15] = molecular target: Receptor tyrosine-protein kinase erbB-4 (Homo sapiens) (UniProt Q15303); experiment: Inhibition of HER4 (unknown origin) assessed as remaining enzyme activity at 10 uM by radioactive [33P]-ATP filter binding assay
[16] = molecular target: Serine/threonine-protein kinase PAK 6 (Homo sapiens) (UniProt Q9NQU5); experiment: Inhibition of PAK6 (unknown origin) assessed as remaining enzyme activity at 10 uM by radioactive [33P]-ATP filter binding assay
[17] = molecular target: Maternal embryonic leucine zipper kinase (Homo sapiens) (UniProt Q14680); experiment: Inhibition of MELK (unknown origin) assessed as remaining enzyme activity at 10 uM by radioactive [33P]-ATP filter binding assay
[18] = molecular target: Casein kinase I isoform delta (Homo sapiens) (UniProt P48730); experiment: Inhibition of CK1delta (unknown origin) assessed as remaining enzyme activity at 10 uM by radioactive [33P]-ATP filter binding assay; outline: as §1
[19] = molecular target: Casein kinase II (Homo sapiens) (UniProt P67870+P68400+P19784); experiment: Inhibition of CK2 (unknown origin) assessed as remaining enzyme activity at 10 uM by radioactive [33P]-ATP filter binding assay; type: protein-complex assay; outline: as §1
[20] = molecular target: Serine/threonine-protein kinase Nek6 (Homo sapiens) (UniProt Q9HC98); experiment: Inhibition of NEK6 (unknown origin) assessed as remaining enzyme activity at 10 uM by radioactive [33P]-ATP filter binding assay
[21] = molecular target: Homeodomain-interacting protein kinase 1 (Homo sapiens) (UniProt Q86Z02); experiment: Inhibition of HIPK1 (unknown origin) assessed as remaining enzyme activity at 10 uM by radioactive [33P]-ATP filter binding assay
[22] = molecular target: Homeodomain-interacting protein kinase 2 (Homo sapiens) (UniProt Q9H2X6); experiment: Inhibition of HIPK2 (unknown origin) assessed as remaining enzyme activity at 10 uM by radioactive [33P]-ATP filter binding assay
[23] = molecular target: Dual specificity protein kinase CLK2 (Homo sapiens) (UniProt P49760); experiment: Inhibition of CLK2 (unknown origin) assessed as remaining enzyme activity at 10 uM by radioactive [33P]-ATP filter binding assay; outline: as §1
[24] = molecular target: Serine/threonine-protein kinase 24 (Homo sapiens) (UniProt Q9Y6E0); experiment: Inhibition of MST3 (unknown origin) assessed as remaining enzyme activity at 10 uM by radioactive [33P]-ATP filter binding assay
[25] = molecular target: Mitogen-activated protein kinase kinase kinase kinase 5 (Homo sapiens) (UniProt Q9Y4K4); experiment: Inhibition of MAP4K5 (unknown origin) assessed as remaining enzyme activity at 10 uM by radioactive [33P]-ATP filter binding assay
[26] = molecular target: Interleukin-1 receptor-associated kinase 4 (Homo sapiens) (UniProt Q9NWZ3); experiment: Inhibition of IRAK4 (unknown origin) assessed as remaining enzyme activity at 10 uM by radioactive [33P]-ATP filter binding assay
[27] = molecular target: Serine/threonine-protein kinase WNK1 (Homo sapiens) (UniProt Q9H4A3); experiment: Inhibition of WNK1 (unknown origin) assessed as remaining enzyme activity at 10 uM by radioactive [33P]-ATP filter binding assay
Chain of Serine/threonine-protein kinase WNK1 (Homo sapiens) (Q9H4A3 whole entry, looked up): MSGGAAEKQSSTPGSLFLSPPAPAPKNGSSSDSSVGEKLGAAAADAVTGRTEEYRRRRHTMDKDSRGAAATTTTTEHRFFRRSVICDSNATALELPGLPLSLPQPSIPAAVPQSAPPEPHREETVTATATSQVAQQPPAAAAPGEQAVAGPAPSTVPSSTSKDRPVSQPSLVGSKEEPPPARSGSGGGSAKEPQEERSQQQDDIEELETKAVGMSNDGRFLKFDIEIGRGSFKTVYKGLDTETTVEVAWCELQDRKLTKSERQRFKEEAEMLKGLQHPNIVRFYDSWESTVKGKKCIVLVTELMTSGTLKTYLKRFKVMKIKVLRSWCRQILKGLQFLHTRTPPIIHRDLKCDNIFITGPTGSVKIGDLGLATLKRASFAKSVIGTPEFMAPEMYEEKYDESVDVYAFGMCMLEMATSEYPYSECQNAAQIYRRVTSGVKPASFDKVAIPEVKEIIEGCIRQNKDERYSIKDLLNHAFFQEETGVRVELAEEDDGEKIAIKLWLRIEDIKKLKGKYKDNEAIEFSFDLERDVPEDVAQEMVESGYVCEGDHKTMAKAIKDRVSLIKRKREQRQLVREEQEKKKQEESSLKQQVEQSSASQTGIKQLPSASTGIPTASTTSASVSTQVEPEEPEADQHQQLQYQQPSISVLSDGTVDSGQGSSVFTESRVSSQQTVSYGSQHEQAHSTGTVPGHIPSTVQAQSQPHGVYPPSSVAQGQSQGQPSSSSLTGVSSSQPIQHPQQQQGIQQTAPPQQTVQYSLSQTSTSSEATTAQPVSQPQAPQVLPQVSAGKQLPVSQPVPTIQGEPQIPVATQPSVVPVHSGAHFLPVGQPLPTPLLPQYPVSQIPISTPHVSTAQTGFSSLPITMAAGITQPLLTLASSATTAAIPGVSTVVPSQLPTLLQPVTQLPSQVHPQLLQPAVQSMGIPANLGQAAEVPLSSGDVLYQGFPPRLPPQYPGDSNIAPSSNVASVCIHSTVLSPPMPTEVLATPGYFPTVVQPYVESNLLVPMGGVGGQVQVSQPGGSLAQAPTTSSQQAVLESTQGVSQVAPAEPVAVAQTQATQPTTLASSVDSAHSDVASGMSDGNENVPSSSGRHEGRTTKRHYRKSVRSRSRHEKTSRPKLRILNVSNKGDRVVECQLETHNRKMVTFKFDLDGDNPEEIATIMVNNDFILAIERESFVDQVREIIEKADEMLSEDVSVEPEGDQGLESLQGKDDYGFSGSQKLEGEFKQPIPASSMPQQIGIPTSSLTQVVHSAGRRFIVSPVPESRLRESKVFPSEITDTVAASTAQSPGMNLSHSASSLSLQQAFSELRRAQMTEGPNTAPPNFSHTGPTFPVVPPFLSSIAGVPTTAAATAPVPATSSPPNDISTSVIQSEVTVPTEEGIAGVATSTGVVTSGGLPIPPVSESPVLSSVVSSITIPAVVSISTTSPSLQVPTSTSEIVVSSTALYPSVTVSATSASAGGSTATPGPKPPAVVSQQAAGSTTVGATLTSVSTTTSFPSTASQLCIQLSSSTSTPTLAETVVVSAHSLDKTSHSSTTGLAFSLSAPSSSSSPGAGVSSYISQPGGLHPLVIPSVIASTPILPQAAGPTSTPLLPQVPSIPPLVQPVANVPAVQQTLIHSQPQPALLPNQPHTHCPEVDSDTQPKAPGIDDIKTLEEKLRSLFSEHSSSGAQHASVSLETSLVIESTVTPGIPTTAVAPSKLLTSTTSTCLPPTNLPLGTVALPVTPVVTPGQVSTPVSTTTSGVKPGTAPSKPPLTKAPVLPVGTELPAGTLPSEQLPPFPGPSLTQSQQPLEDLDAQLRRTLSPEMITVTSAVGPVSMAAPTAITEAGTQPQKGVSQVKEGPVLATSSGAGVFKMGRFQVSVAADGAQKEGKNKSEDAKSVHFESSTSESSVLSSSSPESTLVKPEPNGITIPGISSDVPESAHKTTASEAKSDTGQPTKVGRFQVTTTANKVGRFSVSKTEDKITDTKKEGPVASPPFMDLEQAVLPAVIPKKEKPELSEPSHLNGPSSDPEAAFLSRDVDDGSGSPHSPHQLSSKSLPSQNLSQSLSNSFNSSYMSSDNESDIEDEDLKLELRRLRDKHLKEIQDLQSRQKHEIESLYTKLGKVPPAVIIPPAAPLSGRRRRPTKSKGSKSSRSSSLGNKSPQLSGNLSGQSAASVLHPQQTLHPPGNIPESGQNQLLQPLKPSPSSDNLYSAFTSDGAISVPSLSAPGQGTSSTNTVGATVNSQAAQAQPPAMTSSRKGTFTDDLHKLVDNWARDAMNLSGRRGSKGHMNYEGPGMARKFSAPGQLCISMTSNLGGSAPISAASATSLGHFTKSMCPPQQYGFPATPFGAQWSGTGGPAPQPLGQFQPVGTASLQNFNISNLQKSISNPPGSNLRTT

Chain of Serine/threonine-protein kinase 24 (Homo sapiens) (Q9Y6E0 whole entry, looked up): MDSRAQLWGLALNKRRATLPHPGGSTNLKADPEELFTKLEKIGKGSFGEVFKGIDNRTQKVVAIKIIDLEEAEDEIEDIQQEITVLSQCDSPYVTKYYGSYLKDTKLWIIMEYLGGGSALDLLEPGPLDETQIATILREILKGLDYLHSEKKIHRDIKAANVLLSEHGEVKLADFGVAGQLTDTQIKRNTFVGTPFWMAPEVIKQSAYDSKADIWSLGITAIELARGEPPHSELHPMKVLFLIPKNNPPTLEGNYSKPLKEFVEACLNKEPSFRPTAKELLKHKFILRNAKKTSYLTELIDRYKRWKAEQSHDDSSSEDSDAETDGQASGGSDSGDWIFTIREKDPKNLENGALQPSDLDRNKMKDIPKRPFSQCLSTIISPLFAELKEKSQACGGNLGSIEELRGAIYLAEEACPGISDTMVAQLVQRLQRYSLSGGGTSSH
Chain of Mitogen-activated protein kinase kinase kinase kinase 5 (Homo sapiens) (Q9Y4K4 whole entry, looked up): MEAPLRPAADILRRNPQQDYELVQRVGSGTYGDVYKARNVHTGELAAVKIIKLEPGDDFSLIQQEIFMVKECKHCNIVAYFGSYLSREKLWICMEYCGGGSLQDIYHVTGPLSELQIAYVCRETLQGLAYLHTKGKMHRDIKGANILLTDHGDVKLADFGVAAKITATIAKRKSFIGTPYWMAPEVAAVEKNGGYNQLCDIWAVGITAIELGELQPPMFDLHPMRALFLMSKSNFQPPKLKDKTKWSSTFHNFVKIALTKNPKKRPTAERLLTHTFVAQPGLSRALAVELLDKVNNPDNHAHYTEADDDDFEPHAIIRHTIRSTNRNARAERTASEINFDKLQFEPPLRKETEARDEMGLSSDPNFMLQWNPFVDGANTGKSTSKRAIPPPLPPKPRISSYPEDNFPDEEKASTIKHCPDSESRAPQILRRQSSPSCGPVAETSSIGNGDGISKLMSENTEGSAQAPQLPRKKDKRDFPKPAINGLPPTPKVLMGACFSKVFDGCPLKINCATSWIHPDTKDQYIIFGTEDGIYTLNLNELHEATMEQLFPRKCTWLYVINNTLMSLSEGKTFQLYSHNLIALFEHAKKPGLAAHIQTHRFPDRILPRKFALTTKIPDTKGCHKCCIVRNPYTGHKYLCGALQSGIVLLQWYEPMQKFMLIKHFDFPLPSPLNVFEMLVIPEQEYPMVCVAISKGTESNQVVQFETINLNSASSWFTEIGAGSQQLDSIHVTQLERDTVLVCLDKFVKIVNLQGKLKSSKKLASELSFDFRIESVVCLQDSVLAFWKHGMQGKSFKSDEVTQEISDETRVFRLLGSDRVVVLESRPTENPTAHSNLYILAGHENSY
Chain of Homeodomain-interacting protein kinase 2 (Homo sapiens) (Q9H2X6 whole entry, looked up): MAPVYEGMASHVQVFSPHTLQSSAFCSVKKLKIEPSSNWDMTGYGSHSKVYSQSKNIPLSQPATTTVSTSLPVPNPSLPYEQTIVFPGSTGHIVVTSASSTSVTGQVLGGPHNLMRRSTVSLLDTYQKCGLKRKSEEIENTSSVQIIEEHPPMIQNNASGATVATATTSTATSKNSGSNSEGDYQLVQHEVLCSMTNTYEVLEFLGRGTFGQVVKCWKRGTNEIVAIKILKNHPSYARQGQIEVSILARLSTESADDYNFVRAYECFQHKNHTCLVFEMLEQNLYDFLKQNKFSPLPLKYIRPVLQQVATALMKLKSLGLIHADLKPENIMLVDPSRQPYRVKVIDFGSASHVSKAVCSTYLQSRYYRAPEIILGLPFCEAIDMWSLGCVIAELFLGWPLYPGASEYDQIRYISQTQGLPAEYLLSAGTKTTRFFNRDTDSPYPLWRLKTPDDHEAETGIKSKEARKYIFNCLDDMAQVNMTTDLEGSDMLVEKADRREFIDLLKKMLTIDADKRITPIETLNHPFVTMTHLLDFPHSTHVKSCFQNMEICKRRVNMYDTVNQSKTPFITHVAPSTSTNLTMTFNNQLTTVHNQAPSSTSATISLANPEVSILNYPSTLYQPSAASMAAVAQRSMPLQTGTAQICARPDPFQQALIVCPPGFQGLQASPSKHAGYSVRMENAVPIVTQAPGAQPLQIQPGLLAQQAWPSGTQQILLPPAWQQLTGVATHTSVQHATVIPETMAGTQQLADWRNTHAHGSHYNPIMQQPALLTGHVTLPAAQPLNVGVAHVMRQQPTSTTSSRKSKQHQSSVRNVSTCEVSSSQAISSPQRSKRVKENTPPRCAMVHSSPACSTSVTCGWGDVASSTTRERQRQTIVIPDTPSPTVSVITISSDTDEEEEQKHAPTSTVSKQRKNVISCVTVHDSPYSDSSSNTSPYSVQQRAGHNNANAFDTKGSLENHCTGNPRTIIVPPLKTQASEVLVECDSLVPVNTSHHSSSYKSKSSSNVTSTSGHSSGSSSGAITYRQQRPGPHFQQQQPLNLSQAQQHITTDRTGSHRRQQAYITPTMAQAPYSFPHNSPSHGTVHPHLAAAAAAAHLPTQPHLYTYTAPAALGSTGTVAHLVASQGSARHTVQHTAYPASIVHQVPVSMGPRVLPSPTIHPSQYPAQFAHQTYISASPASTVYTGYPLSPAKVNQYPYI

Activity [5]: 94% | Activity [6]: 103% | Activity [7]: 85% | Activity [8]: 120% | Activity [9]: 99% | Activity [10]: 92% | Activity [11]: 97% | Activity [12]: 115% | Activity [13]: 109% | Activity [14]: 125% | Activity [15]: 128% | Activity [16]: 104% | Activity [17]: 98% | Activity [18]: 96% | Activity [19]: 85% | Activity [20]: 116% | Activity [21]: 98% | Activity [22]: 124% | Activity [23]: 83% | Activity [24]: 106% | Activity [25]: 87% | Activity [26]: 90% | Activity [27]: 106%
SMILES: Cc1ccc(-c2cc(C(=O)Nc3ccnc(Cl)c3)nn2-c2ccc3ccccc3n2)cc1
IC50 [1]: 3.3 µM | Activity [2]: Active | Activity [3]: 58.7% | Activity [4]: 10.3%
